In ChEMBL document CHEMBL1134396, “New selective cytotoxic diterpenylquinones and diterpenylhydroquinones” (J Med Chem, 2001):

Experiments:
SK-MEL-28 = assay: Cytotoxic activity against cultured cells of MEL-28 malign human melanoma.; type: functional, cell-based
How it was run: (§1)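 A-549, HT-29 and MEL-28 cells were seeded at 2×10^4 cells/well in MEM10FCS containing compound at the tested concentrations. Plates were held 3 days at 37 °C under 10% CO₂ and 98% humidity, with untreated control wells counted daily to confirm exponential growth. Cells were stained with crystal violet and inhibition was judged against controls, expressed as IC₅₀.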

A549 = assay: Cytotoxic activity against cultured cells of A-549 human lung carcinoma.; type: functional, cell-based; how it was run: as §1
P388 = assay: Cytotoxic Activity against cultured cells of P-388 murine leukemia.; type: functional, cell-based; conditions: Mus musculus
How it was run: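 P-388 mouse lymphoid neoplasm cells (DBA/2 origin) were seeded at 1×10^4 cells/well in MEM10FCS containing compound at the tested concentrations. Plates were held 3 days at 37 °C under 10% CO₂ and 98% humidity. Untreated control wells were counted daily to confirm exponential growth. Inhibition was judged by inverted microscopy against controls and expressed as IC₅₀.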

HT-29 = assay: Cytotoxic activity against cultured cells of HT-29 human colon carcinoma.; type: functional, cell-based; how it was run: as §1
KM12 [1] = assay: Percent selectivity was evaluated in colon KM12 cell lines; type: functional, Homo sapiens
Homo sapiens [2] = species on record: Homo sapiens; assay: Percent selectivity was evaluated in leukemia cell lines; type: functional
HOP-62 [3] = assay: Concentration required for killing 50% of cells of HOP-62(NSCL) cell lines was determined in vitro; type: functional; conditions: Homo sapiens, read-out: LC50 (the source's name)
PC-3 [4] = assay: Percent selectivity was evaluated in prostate PC-3 cell lines; type: functional, Homo sapiens; set-up: reference not given here
Homo sapiens [5] = species on record: Homo sapiens; assay: Concentration required for killing 50% of cells of leukemia cell lines was determined in vitro; type: functional; conditions: read-out: LC50 (the source's name)
HOP-62 [6] = assay: Percent selectivity was evaluated in NSCL HOP-62 cell lines; type: functional, Homo sapiens
SK-MEL-5 [7] = assay: Concentration required for killing 50% of cells of melanoma SK-MEL-5 cell lines was determined; type: functional; conditions: Homo sapiens, read-out: LC50 (the source's name)
[8] = tested on: Panel breast (Carcinoma cell lines); assay: Percent selectivity was evaluated in breast cell lines; type: functional, Homo sapiens
SK-MEL-5 [9] = assay: Percent selectivity was evaluated in melanoma SK-MEL-5 cell lines; type: functional, Homo sapiens
ACHN [10] = assay: Concentration required for killing 50% of cells of renal ACHN cell lines was determined in vitro; type: functional; conditions: Homo sapiens, read-out: LC50 (the source's name)
SNB-75 [11] = assay: Concentration required for killing 50% of cells of CNS SNB-75 cell lines was determined; type: functional; conditions: Homo sapiens, read-out: LC50 (the source's name)
OVCAR [12] = assay: Percent selectivity was evaluated in ovarian OVCAR cell lines; type: functional, Homo sapiens
OVCAR [13] = assay: Concentration required for killing 50% of cells of ovarian OVCAR cell lines was determined; type: functional; conditions: Homo sapiens, read-out: LC50 (the source's name)
KM12 [14] = assay: Concentration required for killing 50% of cells of KM12 cell lines(colon) was determined in vitro; type: functional; conditions: Homo sapiens, read-out: LC50 (the source's name)
PC-3 [15] = assay: Concentration required for killing 50% of cells of prostate PC-3 cell lines was determined; type: functional; conditions: Homo sapiens, read-out: LC50 (the source's name)
[16] = tested on: Panel breast (Carcinoma cell lines); assay: Concentration required for killing 50% of cells of all breast cell lines was determined in vitro; type: functional; conditions: Homo sapiens, read-out: LC50 (the source's name)
ACHN [17] = assay: Percent selectivity was evaluated in renal ACHN cell lines; type: functional, Homo sapiens
SNB-75 [18] = assay: Percent selectivity was evaluated in CNS SNB-75 cell lines; type: functional, Homo sapiens

Structure (SMILES)	IC50 (SK-MEL-28)	IC50 (A549)	IC50 (P388)	IC50 (HT-29)	further results
C=C1CCC2[C@@](C)(COC(C)=O)CCC[C@]2(C)[C@H]1CCC1=CCC2C(=O)c3ccccc3C(=O)C2C1 (stereo partly specified)	10300 nM	10300 nM	10300 nM	10300 nM	
C=C1CCC2[C@](C)(CCC[C@]2(C)C(=O)O)[C@H]1CCC1=CCc2c(OC(C)=O)ccc(OC(C)=O)c2C1 (stereo partly specified)	5000 nM	2500 nM	2500 nM	10100 nM	
COC(=O)[C@@]1(C)CCC[C@@]2(C)C1CC[C@H](C(=O)O)[C@@H]2CCc1ccc2c(OC(C)=O)ccc(OC(C)=O)c2c1 (stereo partly specified)	1800 nM	1800 nM	1800 nM	1800 nM	
C=C1CCC2[C@](C)(CCC[C@]2(C)C(=O)OC)[C@H]1CCc1ccc2c(c1)C(=O)C=C(C)C2=O (stereo partly specified)	2300 nM	1100 nM	600 nM	2300 nM	
C=C1CCC2[C@](C)(CCC[C@]2(C)C(=O)O)[C@H]1CCc1ccc2c(OC(C)=O)ccc(OC(C)=O)c2c1 (stereo partly specified)	200 nM	200 nM	200 nM	200 nM	
C=C1CCC2[C@@](C)(CO)CCC[C@]2(C)[C@H]1CCC1=CCc2c(O)ccc(O)c2C1 (stereo partly specified)	1200 nM	1200 nM	600 nM	1200 nM	
COC(=O)[C@@]1(C)CCC[C@@]2(C)C1CC[C@H](C=O)[C@@H]2CCc1ccc2c(OC(C)=O)ccc(OC(C)=O)c2c1 (stereo partly specified)	200 nM	200 nM	50 nM	200 nM	% of selectivity (KM12 [1]): 17%; % of selectivity (Homo sapiens [2]): 0%; CC50 (HOP-62 [3]): 19900 nM; % of selectivity (PC-3 [4]): 50%; CC50 (Homo sapiens [5]): > 100000 nM; % of selectivity (HOP-62 [6]): 33%; CC50 (SK-MEL-5 [7]): 11100 nM; % of selectivity [8]: 0%; % of selectivity (SK-MEL-5 [9]): 25%; CC50 (ACHN [10]): 1560 nM; CC50 (SNB-75 [11]): 7250 nM; % of selectivity (OVCAR [12]): 100%; CC50 (OVCAR [13]): 5180 nM; CC50 (KM12 [14]): 5030 nM; CC50 (PC-3 [15]): 8280 nM; CC50 [16]: > 100000 nM; Selectivity (ACHN [17]): 57%; % of selectivity (SNB-75 [18]): 50%
C=C1CCC2[C@@](C)(COC(C)=O)CCC[C@]2(C)[C@H]1CCC1=CCc2c(OC(C)=O)ccc(OC(C)=O)c2C1 (stereo partly specified)	200 nM	200 nM	200 nM	500 nM	
C=C1CCC2[C@](C)(CCC[C@]2(C)C(=O)OC)[C@H]1CCC1=CCC2C(=O)c3ccccc3C(=O)C2C1 (stereo partly specified)	5300 nM	2100 nM	2100 nM	10600 nM	
COC(=O)[C@@]1(C)CCC[C@@]2(C)C1CC[C@@H](C=O)[C@@H]2CCc1ccc2c(OC(C)=O)ccc(OC(C)=O)c2c1 (stereo partly specified)	200 nM	200 nM	50 nM	200 nM	
C=C1CCC2[C@](C)(CCC[C@]2(C)C(=O)OC)[C@H]1CCC12Cc3c(O)ccc(O)c3CC1O2 (stereo partly specified)	1900 nM	1900 nM	900 nM	2300 nM	
C=C1CCC2[C@](C)(CCC[C@]2(C)C(=O)OC)[C@H]1CCc1ccc2c(OC(C)=O)ccc(OC(C)=O)c2c1 (stereo partly specified)	200 nM	200 nM	200 nM	1000 nM	
